Experiments:
[1] = molecular target: T1, Plasminogen activator inhibitor 1 (Homo sapiens, UniProt P05121); assay: Plasminogen Activator Inhibitor-1 (PAI-1) activity was determined by inhibition of Urokinase-type plasminogen activator using primary assay
How it was run: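 Human recombinant PAI-1 (6 nM) preincubated with compound for 2 min at room temperature in 50 mM Tris-HCl, 150 mM NaCl, 2.5 mM CaCl2, 0.1% PEG 6000, pH 7.5. Human kidney urokinase (0.0175 units/mL) added for a further 2 min, then chromogenic substrate S2444. Rate of absorbance change read at 405 nm. Controls with uPA alone and uPA plus PAI-1 on each plate. IC50 taken from dose-response curve fit.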

[2] = Bioavailability in rat (cannulated) (dose 2 mg/kg); type: ADME, organism-based; conditions: in vivo
How it was run: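 Given intravenously and orally at 2 mg/kg to cannulated conscious rats. Vehicle: 94% PEG/2% 0.1HCl/4% EtOH solution.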

[3] = molecular target: T1, Plasminogen activator inhibitor 1; assay: Plasminogen Activator Inhibitor-1 (PAI-1) activity was determined using plasma clot lysis assay; type: functional, cell-free
How it was run: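 Pooled human plasma diluted 1:3 in 150 mM NaCl, 2 mM CaCl2, 20 mM Hepes, pH 7.4. Clotting started with human thrombin (30 nM), with exogenous human tPA (4 nM) present. Lysis followed at 37 °C by absorbance at 405 nm.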

T1 sequence (P05121 whole entry): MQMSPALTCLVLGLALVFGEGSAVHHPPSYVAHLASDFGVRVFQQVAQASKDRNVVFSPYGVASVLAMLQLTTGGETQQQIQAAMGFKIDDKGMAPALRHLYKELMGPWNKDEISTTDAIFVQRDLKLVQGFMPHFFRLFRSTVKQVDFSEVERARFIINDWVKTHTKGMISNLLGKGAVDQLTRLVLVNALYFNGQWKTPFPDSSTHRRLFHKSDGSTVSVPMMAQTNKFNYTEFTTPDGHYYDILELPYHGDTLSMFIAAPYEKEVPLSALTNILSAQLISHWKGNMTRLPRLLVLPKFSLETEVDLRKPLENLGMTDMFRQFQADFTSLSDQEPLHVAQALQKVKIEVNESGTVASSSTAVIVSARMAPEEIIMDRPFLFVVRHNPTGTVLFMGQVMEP

Structure (SMILES)	IC50 [1] [nM]	bioavailability [2] [%]	IC50 [3] [nM]
CC(C)[C@@H]1CC[C@@H](C)C[C@H]1OCC(=O)Nc1cc(N2CCCC2C(=O)O)ccc1[N+](=O)[O-] (some centres undefined)	2200	–	–
CCCN(Cc1ccc(NCc2c(O)cc(C)c3c2Oc2c(C(=O)O)cc(OC)c(C)c2OC3=O)cc1)C(=O)CO[C@@H]1C[C@H](C)CC[C@H]1C(C)C	5000	–	–
CC(C)[C@@H]1CC[C@@H](C)C[C@H]1OCC(=O)NCc1ccc(NCc2ccccc2)cc1	> 15000	–	–
CC(C)[C@@H]1CC[C@@H](C)C[C@H]1OCC(=O)NCc1ccc(NCc2c(F)cccc2Oc2c(O)cccc2C(=O)O)cc1	710	–	–
COc1cc(C(=O)O)c2c(c1C)OC(=O)c1c(C)cc(O)c(CNc3ccc(CCNC(=O)CO[C@@H]4C[C@H](C)CC[C@H]4C(C)C)cc3)c1O2	3900	–	–
CC(C)[C@@H]1CC[C@@H](C)C[C@H]1OCC(=O)NCc1ccc(NCc2ccc(C(=O)O)cc2)cc1	3200	–	–
COc1ccc(Oc2ccccc2CNc2ccc(CNC(=O)CO[C@@H]3C[C@H](C)CC[C@H]3C(C)C)cc2)c(C(=O)O)c1	1400	–	–
CC(C)[C@@H]1CC[C@@H](C)C[C@H]1OCC(=O)Nc1cc(Oc2cccc(C(=O)O)c2)ccc1[N+](=O)[O-]	400	< 10	100
COc1cc(C(=O)O)c2c(c1C)OC(=O)c1c(C)cc(O)c(CNc3ccc(NC(=O)CO[C@@H]4C[C@H](C)CC[C@H]4C(C)C)cc3)c1O2	1100	–	–
CC(C)[C@@H]1CC[C@@H](C)C[C@H]1OCC(=O)NCc1ccc(NCc2cc([N+](=O)[O-])ccc2Oc2ccccc2C(=O)O)cc1	710	–	–
COc1ccc(Oc2cccc(F)c2CNc2ccc(CNC(=O)CO[C@@H]3C[C@H](C)CC[C@H]3C(C)C)cc2)c(C(=O)O)c1	1400	–	–
CC(C)[C@@H]1CC[C@@H](C)C[C@H]1OCC(=O)Nc1cc(Oc2ccc(C(=O)O)cc2)ccc1[N+](=O)[O-]	380	24	10
CC(C)[C@@H]1CC[C@@H](C)C[C@H]1OCC(=O)Nc1cc(N[C@H]2CC[C@H](C(=O)O)CC2)ccc1[N+](=O)[O-]	1100	–	–
CC(C)[C@@H]1CC[C@@H](C)C[C@H]1OCC(=O)NCc1ccc(NCc2ccccc2S(=O)(=O)O)cc1	> 15000	–	–
CC(C)[C@@H]1CC[C@@H](C)C[C@H]1OCC(=O)Nc1cc(Oc2ccc(C(=O)O)cn2)ccc1[N+](=O)[O-]	2600	–	–
COc1cc(C(=O)O)c2c(c1C)OC(=O)c1c(C)cc(O)c(CNc3ccc(NC(=O)CO[C@@H]4C[C@H](C)CC[C@H]4C(C)C)nc3)c1O2	530	–	–
CC(C)[C@@H]1CC[C@@H](C)C[C@H]1OCC(=O)NCc1ccc(NCc2cc([N+](=O)[O-])ccc2Oc2cc(Oc3ccccc3)ccc2C(=O)O)cc1	2600	–	–

Structure (SMILES)	IC50 [1] [nM]	bioavailability [2] [%]	IC50 [3] [nM]
CC(C)[C@@H]1CC[C@@H](C)C[C@H]1OCC(=O)Nc1cc(N2CCCC(C(=O)O)C2)ccc1[N+](=O)[O-] (some centres undefined)	890	–	–
CC(C)[C@@H]1CC[C@@H](C)C[C@H]1OCC(=O)NCc1ccc(NCc2cc([N+](=O)[O-])ccc2O)cc1	2700	–	–
COc1cc(C(=O)O)c2c(c1C)OC(=O)c1c(C)cc(O)c(CNc3cccc(CNC(=O)CO[C@@H]4C[C@H](C)CC[C@H]4C(C)C)c3)c1O2	1400	–	–
CC(C)[C@@H]1CC[C@@H](C)C[C@H]1OCC(=O)Nc1cc(N2CCCCC2C(=O)O)ccc1[N+](=O)[O-] (some centres undefined)	2900	–	–
CC(C)[C@@H]1CC[C@@H](C)C[C@H]1OCC(=O)Nc1cc(N2CC(C(=O)O)C2)ccc1[N+](=O)[O-]	2900	–	–
COc1cc(C(=O)O)c(Oc2c(CNc3ccc(CNC(=O)CO[C@@H]4C[C@H](C)CC[C@H]4C(C)C)cc3)c(O)cc(C)c2C(N)=O)c(O)c1C	600	–	–
COc1cc(C(=O)O)c(Oc2c(CNc3ccc(CNC(=O)CO[C@@H]4C[C@H](C)CC[C@H]4C(C)C)cc3)c(O)cc(C)c2C(=O)O)c(O)c1C	1800	–	–
COc1cccc(CNc2ccc(CNC(=O)CO[C@@H]3C[C@H](C)CC[C@H]3C(C)C)cc2)c1Oc1ccc([N+](=O)[O-])cc1C(=O)O	1200	94	100
CC(C)[C@@H]1CC[C@@H](C)C[C@H]1OCC(=O)NCc1ccc(NCc2cccc(C(=O)O)c2)cc1	7800	–	–
COc1cc(C(=O)O)c2c(c1C)OC(=O)c1c(C)cc(O)c(CNc3ccc(CNC(=O)CO[C@@H]4C[C@H](C)CC[C@H]4C(C)C)cc3)c1O2	1400	23	100
COc1cc(C(=O)O)c2c(c1C)OC(=O)c1c(C)cc(O)c(CN3CCC(NC(=O)CO[C@@H]4C[C@H](C)CC[C@H]4C(C)C)CC3)c1O2	> 15000	–	–
COc1cccc(CNc2ccc(CNC(=O)CO[C@@H]3C[C@H](C)CC[C@H]3C(C)C)cc2)c1Oc1ncccc1C(=O)O	500	–	–
CC(C)[C@@H]1CC[C@@H](C)C[C@H]1OCC(=O)Nc1cc(N[C@H]2CC[C@@H](C(=O)O)CC2)ccc1[N+](=O)[O-]	900	–	–
CC(C)[C@@H]1CC[C@@H](C)C[C@H]1OCC(=O)Nc1cc(N2CCC(C(=O)O)CC2)ccc1[N+](=O)[O-]	940	< 10	10
COc1cccc(CNc2ccc(CNC(=O)CO[C@@H]3C[C@H](C)CC[C@H]3C(C)C)cc2)c1Oc1ccc(N)cc1C(=O)O	700	–	–
CC(C)[C@@H]1CC[C@@H](C)C[C@H]1OCC(=O)NCc1ccc(NCc2ccccc2Oc2ccccc2)cc1	> 15000	–	–
CC(C)[C@@H]1CC[C@@H](C)C[C@H]1OCC(=O)NCc1ccc(NCc2ccncc2)cc1	> 15000	–	–

Reference: ChEMBL document CHEMBL1136251, “Synthesis and biological evaluation of menthol-based derivatives as inhibitors of plasminogen activator inhibitor-1 (PAI-1)” (Bioorg Med Chem Lett, 2003)
